Experimental findings from ChEMBL document CHEMBL3351414, “Novel 9'-substituted-noscapines: synthesis with Suzuki cross-coupling, structure elucidation and biological evaluation” (Eur J Med Chem, 2014) are described below.

Calls of active or inactive are those of the source. The rule behind the calls is not given here.

For test [1], the system named is HeLa. Description: Downregulation of cdc25c protein level in human HeLa cells at 25 uM after 24 hrs by Western blot analysis. The format is functional, cell-based. As to conditions: in the assay text read “after 48 hrs” for “after 24 hrs”. The essentials: (§1)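 HeLa cells treated 24 or 48 h at 25 µM, then washed in PBS and lysed 30 min on ice. 20 µg protein per lane was resolved on 7.5–15% SDS-PAGE and blotted to PVDF. Blots were probed for cyclin B, p-cdc2 Tyr15, cdc25C and γH2A.X, with β-actin reprobe as loading control and ECL detection.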
On the technique in general: A western blot detects proteins with antibodies after separation by electrophoresis.

In the next test the target is Tubulin (Bos taurus) (UniProt Q6B856+Q862L2+Q862F3). The experiment in a line: Displacement of [3H]colchicine from bovine brain tubulin at 500 uM after 10 mins by liquid scintillation counting.
The subject of test [2] is HeLa. Description: Upregulation of cyclin B protein level in human HeLa cells at 25 uM after 24 hrs by Western blot analysis. The format is functional, cell-based.
The subject of a further test is PBL. The experiment in a line: Cytotoxicity against resting human PBLs assessed as reduction in cell growth. The format is cell-based. The essentials: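 Peripheral blood lymphocytes from healthy donors, tested either resting (no PHA) or PHA-stimulated. Value is the concentration reducing cell growth by 50%, mean ± SEM of three separate experiments.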
Test [3] concerns HeLa. Description: Induction of apoptosis in human HeLa cells assessed as late apoptotic cells at 25 uM after 24 hrs using Annexin-V/PI staining by flow cytometry (reference value: 4.31 %). Format: functional. A general note: In flow cytometry, cells or beads pass a laser one at a time.
In a further test the test system is Jurkat. The experiment in a line: Cell cycle arrest in human Jurkat cells assessed as accumulation at G2/M phase at 10 to 25 uM after 24 hrs by flow cytometry. The format is functional, cell-based. The essentials: (§2)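 5×10^5 HeLa or Jurkat cells exposed to graded compound concentrations for 24 h. Cells were fixed in ice-cold 70% ethanol, lysed with RNase A/0.1% Triton X-100 buffer and stained with propidium iodide. DNA content was read by flow cytometry. Phase percentages are mean ± SEM of three independent experiments.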

In test [4] the test system is HeLa. The experiment in a line: Upregulation of cdc25c protein level in human HeLa cells at 25 uM after 24 hrs by Western blot analysis. Format: functional, cell-based.
Test [5] relates to HeLa. Description: Induction of DNA damage in human HeLa cells assessed as increase in phosphorylated form of histone gamma-H2A.X level at 25 uM after 24 hrs by Western blot analysis. Format: functional, cell-based. The essentials: as §1
In test [6] the test system is HeLa. Description: Induction of apoptosis in human HeLa cells assessed as caspase 9 cleavage at 25 uM after 24 to 48 hrs by Western blot analysis. Format: functional, cell-based. The essentials: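 HeLa cells treated 24 or 48 h at 25 µM, then lysed. 20 µg protein per lane was run on SDS-PAGE and transferred to PVDF. Membranes were probed 2 h at room temperature for cleaved caspase-9, caspase-3, cleaved PARP, Bcl-2, Mcl-1 or Bax, with peroxidase secondary antibody and ECL. β-Actin reprobe served as loading control.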

For the next test, the system named is LoVo. Description: Antiproliferative activity against human LoVo cells assessed as reduction in cell viability after 72 hrs by MTT assay. Format: functional, cell-based. For orientation: Tetrazolium dyes change colour on reduction, which living cells bring about.
Test [7] has as its system HeLa. The experiment in a line: Upregulation of aurora kinase A protein level in human HeLa cells at 25 uM after 24 hrs by Western blot analysis. Format: functional, cell-based.
Test [8] relates to HeLa. The experiment in a line: Cell cycle arrest in human HeLa cells assessed as accumulation at G2/M phase at 10 to 25 uM after 24 hrs by flow cytometry. Format: functional, cell-based. The essentials: as §2
A further test relates to A549. The experiment in a line: Antiproliferative activity against human A549 cells assessed as reduction in cell viability after 72 hrs by MTT assay. Format: functional, cell-based. The settings on record: A549, 72 h. The essentials:
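Cells kept in RPMI-1640 (Jurkat, SEM, RS4;11) or DMEM (A549, HeLa, IGROV-1, HT-29) with 10% FBS plus penicillin/streptomycin. 8×10^3 cells per well were left 18 h at 37 °C in 5% CO2. Medium was then replaced with fresh medium holding graded compound concentrations from 10 mM DMSO stocks. Cells were incubated 72 h and viability read by MTT. IC50 is the mean ± SEM from dose–response curves of at least three independent experiments.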

For test [9], the system named is HeLa. Description: Downregulation of cyclin B protein level in human HeLa cells at 25 uM after 48 hrs by Western blot analysis. Format: functional, cell-based. The essentials: as §1
A further test deals with CCRF-CEM. Description: Antiproliferative activity against human CEM cells assessed as reduction in cell viability after 72 hrs by MTT assay. The format is functional, cell-based.
Test [10] concerns HeLa. The experiment in a line: Disruption of microtubule network in human HeLa cells assessed as induction of spherical morphology at 25 uM after 24 hrs by immunofluorescence microscopy. Format: cell-based. The essentials:
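HeLa cells exposed 24 h at 25 µM, fixed in cold 4% formaldehyde for 15 min, and stained with anti-β-tubulin plus Alexa-conjugated secondary antibody, with DAPI counterstain. Cells were imaged by confocal microscopy.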

The target in another test is Tubulin (Bos taurus, UniProt Q6B856+Q862L2+Q862F3). Description: Displacement of [3H]colchicine from bovine brain tubulin assessed as rate of assembly after 10 mins by liquid scintillation counting.
The test system of test [11] is HeLa. Description: Effect on PCM1 protein in human HeLa cells assessed as accumulation of pericentriolar material at 25 uM after 24 hrs by immunofluorescence microscopy. The format is functional, cell-based. The essentials:
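After 24 h at 25 µM, HeLa cells were stained with anti-PCM1 and Alexa-conjugated secondary antibody, with phalloidin-tetramethylrhodamine B for actin and DAPI for nuclei. Cells were imaged by confocal microscopy at 60×.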

The test system of test [12] is HeLa. Description: Induction of DNA damage in human HeLa cells assessed as increase in phosphorylated form of histone gamma-H2A.X level at 25 uM after 48 hrs by Western blot analysis. Format: functional, cell-based. The essentials:
as §1

In test [13] the test system is CA46. Description: Antiproliferative activity against human CA46 cells assessed as reduction in cell viability after 72 hrs by MTT assay. The settings on record: CA46, 72 h. Format: functional, cell-based.
Test [14] relates to CA46. The experiment in a line: Cell cycle arrest in human CA46 cells assessed as reduction in mitotic index by Giemsa staining method relative to control. The format is functional. On the set-up: scale not given: the % may be the effect or the level left. The essentials:
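CA46 Burkitt lymphoma cells grown in RPMI 1640 with 17% FBS and 2 mM L-glutamine at 37 °C, 5% CO2, treated 16 h. Cells were swollen 10 min in half-strength PBS, fixed in 0.5% acetic acid–1.5% ethanol, then spread from 25% acetic acid/75% ethanol. Slides were Giemsa-stained. Mitotic cells were those with condensed chromosomes and no nuclear membrane, with ≥200 cells counted per condition.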

For test [15], the system named is CA46. The experiment in a line: Cell cycle arrest in human CA46 cells assessed as accumulation at G2/M phase at 5 times IC50 by flow cytometry. The format is functional.

What is called inhibition is the relative decrease from the control value, in per cent. By IC50 is commonly meant the concentration that inhibits the measured activity by half. Turning to `COc1ccc2c(c1OC)C(=O)O[C@@H]2[C@H]1c2c(c(-c3ccc(C)cc3)c3c(c2OC)OCO3)CCN1C`, the outcome in the test with HeLa [1], with HeLa [2], in the test on Jurkat, in the test on HeLa [4], in the test on HeLa [5] and in the test with HeLa [6] was Active. Besides, the outcome in the test on HeLa [7], in the test with HeLa [8] and in the test on HeLa [9] was Active. Further, the inhibition at Tubulin (Bos taurus) came to 64%. Further, the 50% inhibitory concentration (IC50) is > 200 µM in the test on PBL, 41.8 µM in the test with LoVo, 22.2 µM with A549 and 11.8 µM in the test on CCRF-CEM. In addition, in the test on HeLa [3], the Activity is reported as 22.9%.

Regarding `COc1ccc2c(c1OC)C(=O)O[C@@H]2[C@H]1c2c(c(Br)c3c(c2OC)OCO3)CCN1C`, the result in the test on HeLa [1], in the test with HeLa [11], in the test with HeLa [6], in the test with HeLa [8] and in the test with HeLa [12] was Active. The same compound showed an inhibition on Tubulin (Bos taurus) of 34%. The Activity with HeLa [10] amounted to 70%; with HeLa [3], 44.7%. Further, the IC50 was > 200 µM with PBL; > 400 µM at Tubulin; 42.8 µM with LoVo; 73.9 µM in the test with A549; 2.8 µM in the test on CCRF-CEM.

Take `COc1ccc2c(c1OC)C(=O)O[C@@H]2[C@H]1c2c(c(C)c3c(c2OC)OCO3)CCN1C`: at Tubulin (Bos taurus), the inhibition is 39%. In addition, the IC50 in the test on CA46 [13] was 18 µM; in the test with PBL, > 200 µM; in the test with LoVo, 66.3 µM; in the test on A549, > 100 µM; in the test on CCRF-CEM, 8.8 µM. Further, the result in the test on HeLa [2], in the test with Jurkat, in the test with HeLa [11], with HeLa [5], in the test with HeLa [6] and with HeLa [7] was Active. In addition, the outcome in the test with HeLa [8] was Active. Moreover, the Activity in the test with HeLa [10] is 70%; in the test on HeLa [3] it was 13.9%; in the test with CA46 [14], 38%; with CA46 [15], >80%.
